The record followed here is ChEMBL document CHEMBL1138498 (J Med Chem, 2009).

Data set [1] in a line: Plasma clearance in rat. The format is ADME, organism-based.
Data set [2] relates to Meriones unguiculatus. As to the kind of experiment: Inhibition of GR-73632-induced foot tapping in po dosed Mongolian gerbil assessed as duration of repetitive hind foot tapping administered 1 hr before GR-73632 challenge measured after 4 hrs. The format is functional. Conditions: read-out: ID50 (the source's name). The method in brief: (§1)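 Male Mongolian gerbils (45-70 g), at least seven per group, received vehicle or compound orally (10 mL/kg) at 1, 2, 4 or 8 h before icv GR73632 (3 pmol/5 µL). Foot tapping was then scored. Doses were compared by ANOVA with Dunnett's test.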

Data set [3] can be described thus: Bioavailability in dog. It counts as ADME, organism-based, Canis lupus familiaris. The conditions noted are these: in vivo.
The nature of data set [4]: Half life in rat. The format is ADME, organism-based. Conditions: in vivo.
Data set [5] is described as follows: Bioavailability in rat. It counts as ADME, organism-based. The conditions noted are these: in vivo.
Data set [6] has as its system Meriones unguiculatus. Briefly: Inhibition of GR-73632-induced foot tapping in po dosed Mongolian gerbil assessed as duration of repetitive hind foot tapping administered 1 hr before GR-73632 challenge measured after 8 hrs. The conditions noted are these: read-out: ID50 (the source's name). The format is functional. Put shortly: as §1
For data set [7], the system named is Meriones unguiculatus. As to the kind of experiment: Inhibition of GR-73632-induced foot tapping in po dosed Mongolian gerbil assessed as duration of repetitive hind foot tapping administered 1 hr before GR-73632 challenge measured after 2 hrs. It counts as functional. The conditions noted are these: read-out: ID50 (the source's name). Put shortly:
as §1

Data set [8] concerns Meriones unguiculatus. Briefly: Inhibition of GR-73632-induced foot tapping in po dosed Mongolian gerbil assessed as duration of repetitive hind foot tapping administered 1 hr before GR-73632 challenge measured after 1 hr. The conditions noted are these: read-out: ID50 (the source's name). It counts as functional. Put shortly: as §1
The nature of data set [9]: Ratio of drug level in brain to plasma in rat at 1 mg/kg, iv after 5 mins.
Data set [10] is described as follows: Half life in dog. Conditions: in vivo. It counts as ADME, organism-based, Canis lupus familiaris.
Data set [11] relates to Meriones unguiculatus. Briefly: Inhibition of GR-73632-induced foot tapping in po dosed Mongolian gerbil assessed as duration of repetitive hind foot tapping administered 1 hr before GR-73632 challenge. The format is functional. The conditions noted are these: read-out: ID50 (the source's name). Put shortly: as §1
In data set [12] the target is T1, Substance-P receptor (Homo sapiens, UniProt P25103). The conditions noted are these: CHO.
T1 sequence (P25103 whole entry): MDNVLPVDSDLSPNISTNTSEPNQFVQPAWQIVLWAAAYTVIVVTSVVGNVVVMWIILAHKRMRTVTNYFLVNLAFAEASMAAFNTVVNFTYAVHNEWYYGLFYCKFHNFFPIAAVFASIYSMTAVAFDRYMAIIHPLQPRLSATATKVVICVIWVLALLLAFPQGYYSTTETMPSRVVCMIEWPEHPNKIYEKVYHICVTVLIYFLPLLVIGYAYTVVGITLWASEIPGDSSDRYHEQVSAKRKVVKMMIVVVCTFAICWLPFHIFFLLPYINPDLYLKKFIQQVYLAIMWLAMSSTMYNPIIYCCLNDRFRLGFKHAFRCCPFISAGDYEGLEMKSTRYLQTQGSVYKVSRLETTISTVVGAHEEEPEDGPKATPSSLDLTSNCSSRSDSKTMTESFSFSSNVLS
Data set [13] is described as follows: Plasma clearance in dog. The format is ADME, organism-based, Canis lupus familiaris.
The target of data set [14] is T1, Substance-P receptor. Conditions: CHO. The source holds these as a separate data set.
The target in data set [15] is T1, Substance-P receptor. As to the kind of experiment: Displacement of [3H]substance P from human recombinant NK1 receptor expressed in CHO cells. It counts as cell-based. On the technique in general: In a radioligand displacement assay an active substance lowers the binding of a labelled ligand.

By clearance is commonly meant a measure of how efficiently the substance is removed, as volume per time. As usually defined, the bioavailability is dose-corrected exposure relative to a reference, in per cent. A higher bioavailability goes with good availability. As usually defined, the half-life is how long it takes for the measured level to halve. A lower half-life goes with fast loss. By Kp is commonly meant tissue or fluid exposure divided by exposure in the circulation. The term pKb denotes −log10 of the Kb, conventionally taken in molar units. Low readings indicate a large Kb, high ones a small Kb. In the case of `Cc1cc(F)ccc1[C@H]1CNCCN1C(=O)N(C)[C@H](C)c1cc(C(F)(F)F)cc(C(F)(F)F)c1` [VESTIPITANT], the clearance was found to be 19 mL/min/kg in [1] and 15 mL/min/kg in [13]. Also, the ED50 in the data set with Meriones unguiculatus [2] was determined as 0.002 mg/kg; in the data set on Meriones unguiculatus [6], 0.027 mg/kg; with Meriones unguiculatus [7], 0.007 mg/kg; with Meriones unguiculatus [8], 0.014 mg/kg; in the data set on Meriones unguiculatus [11], 0.014 mg/kg. For the same compound, the values for the bioavailability in [3] and in data set [5] were 71% and 44%, respectively. Also, the results for the half-life in [4] and in data set [10] were 5 h and 11 h, respectively. The concentration ratio (Kp) at 5 min in data set [9] was found to be 1.3. Also, the pKb at Substance-P receptor [12] was found to be 9.87. Besides, the T1/2 on Substance-P receptor [14] is 0.995 h.
A word on the Ki: it is a dissociation constant, usually derived from enzyme kinetics or from competition with a known ligand. `Cc1cc(F)ccc1[C@@H]1CNCCN1C(=O)N(C)Cc1cc(C(F)(F)F)cc(C(F)(F)F)c1`: the Ki on Substance-P receptor [15] is 18.2 nM. For the same compound, in the data set with Meriones unguiculatus [11], the ED50 was found to be 5.6 mg/kg.
As to `COc1ccc(-n2nnnc2C(F)(F)F)cc1CN[C@H]1CCCN[C@H]1c1ccccc1` [VOFOPITANT], the inhibition constant Ki on Substance-P receptor [15] was 0.0501 nM. For the same compound, the ED50 with Meriones unguiculatus [11] was found to be 0.6 mg/kg.
As to `Cc1cc(F)ccc1[C@H]1CNCCN1C(=O)N(C)Cc1cc(C(F)(F)F)cc(C(F)(F)F)c1`, the ED50 is 0.3 mg/kg in the data set with Meriones unguiculatus [6] and 0.2 mg/kg in the data set with Meriones unguiculatus [11].
Regarding `Cc1cc(F)ccc1N1CCNCC1C(=O)N(C)Cc1cc(C(F)(F)F)cc(C(F)(F)F)c1` (centres undefined), the inhibitory constant (Ki) on Substance-P receptor [15] was 8.71 nM. The pKb at Substance-P receptor [12] turned out to be 8.56.
Regarding `CC(=O)O.Cc1cc(F)ccc1[C@H]1CNCCN1C(=O)N(C)[C@@H](C)c1cc(C(F)(F)F)cc(C(F)(F)F)c1`, in the data set on Meriones unguiculatus [11], the ED50 stood at 0.036 mg/kg.
Consider `Cc1cc(F)ccc1C1CNCCN1C(=O)N(C)Cc1cc(C(F)(F)F)cc(C(F)(F)F)c1` (racemic), for which the Ki at Substance-P receptor [15] is 1.29 nM.
